According to ChEMBL document CHEMBL1157948, “Triterpenoids from the resin of Styrax tonkinensis and their antiproliferative and differentiation effects in human leukemia HL-60 cells” (2006):

Legend:
Type in all cases: functional
[1] = test system: HL-60; test: Growth inhibition of human HL60 cells after 3 days by trypan blue method
How it was run: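 HL-60 cells grown in RPMI-1640 with 10% heat-inactivated FBS, 1 mM L-glutamine, penicillin/streptomycin. Log-phase cells seeded at 1 × 10⁵ cells/mL and exposed to a range of concentrations for 3 days, in triplicate. Total cells counted on a hemocytometer, with trypan blue marking nonviable cells. Growth inhibition taken relative to untreated control; IG₅₀ from regression of concentration-response data; mean ± SE of three independent experiments.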

[2] = test system: HL-60; test: Induction of cell differentiation of human HL60 cells after 3 days by NBT reduction method; parameters: concentration or dose not given beside the values
How it was run: (§1)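 HL-60 cells in RPMI-1640 with 10% heat-inactivated FBS, seeded at 1 × 10⁵ cells/mL in log phase and treated 3 days at nontoxic concentrations. Differentiation scored by NBT reduction as percentage of NBT-positive cells among 200 counted; mean ± SE of three independent experiments.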

[3] = test system: HL-60; test: Induction of cell differentiation of human HL60 cells at 100 uM after 3 days by NBT reduction method; how it was run: as §1

In the case of `CC1(C)CC[C@]2(C(=O)O)CC[C@]3(C)C(=CC[C@@H]4[C@@]5(C)CCC(=O)C(C)(C)[C@@H]5[C@H](O)C[C@]43C)[C@@H]2C1`, the IG50 [1] is reported as 14.2 µM and the Activity [2] is reported as less than 10%.

`CC1(C)CC[C@]2(C(=O)O)CC[C@]3(C)C(=CC[C@@H]4[C@@]5(C)CCC(=O)C(C)(C)[C@@H]5CC[C@]43C)[C@@H]2[C@@H]1O` showed an IG50 [1] of 41 µM and an Activity [2] of less than 10%.

With `CC1(C)CC[C@]2(C(=O)O)CC[C@]3(C)C(=CC(=O)[C@@H]4[C@@]5(C)CC[C@H](O)C(C)(C)[C@@H]5[C@H](O)C[C@]43C)[C@@H]2C1` the IG50 [1] was 99.4 µM and the Activity [3] was 44%.

Compound `CC1(C)CC[C@]23CC[C@]4(C)[C@@H](C(=O)C[C@@H]5[C@@]6(C)CC[C@H](O)C(C)(C)[C@@H]6CC[C@]54C)[C@@H]2[C@H]1OC3=O` has an IG50 [1] of 51.2 µM and an Activity [2] of less than 10%.

Compound `CC1(C)CC[C@@]23CC[C@]4(C)[C@@](OC2=O)([C@@H]3C1)[C@H]1O[C@H]1[C@@H]1[C@@]2(C)CCC(=O)C(C)(C)[C@@H]2[C@H](O)C[C@]14C` has an IG50 [1] of 41.8 µM and an Activity [2] of less than 10%.

Compound `CC1(C)CC[C@@]23CC[C@]4(C)[C@@](OC2=O)([C@@H]3C1)[C@H]1O[C@H]1[C@@H]1[C@@]2(C)CC[C@H](O)C(C)(C)[C@@H]2[C@H](O)C[C@]14C` has an IG50 [1] of 27.5 µM and an Activity [2] of less than 10%.

Work on `CC1(C)CC[C@]2(C(=O)O)CC[C@]3(C)C(=CC[C@@H]4[C@@]5(C)CC[C@H](O)C(C)(C)[C@@H]5CC[C@]43C)[C@@H]2C1` [OLEANOLIC_ACID] yielded an IG50 [1] of 8.9 µM and an Activity [2] of less than 10%.

Work on `CC1(C)CC[C@]2(C(=O)O)CC[C@]3(C)C(=CC[C@@H]4[C@@]5(C)CC[C@H](O)C(C)(C)[C@@H]5CC[C@]43C)[C@@H]2[C@@H]1O` [SIARESINOLIC ACID] yielded an IG50 [1] of 29 µM and an Activity [2] of less than 10%.

With `CC1(C)CC[C@]2(C(=O)O)CC[C@]3(C)C(=CC[C@@H]4[C@@]5(C)CC[C@H](O)C(C)(C)[C@@H]5[C@H](O)C[C@]43C)[C@@H]2C1` [SUMARESINOLIC ACID] the IG50 [1] was 30.2 µM and the Activity [2] was less than 10%.
